Experimental data taken from the EternaBench riboswitch data.

System: MS2 coat protein
Test: apparent Kd, MS2 coat protein; higher = weaker binding; RNA-MaP array; FMN 200 µM where present
Outline: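 Stalled E. coli RNA polymerase transcribed the designs on Illumina sequencing-chip clusters. SNAP-549-labelled MS2 coat protein was titrated from 0.7 or 1.5 nM, doubling to 3 µM, without and then with constant ligand, in 100 mM Tris-HCl pH 7.5, 80 mM KCl, 4 mM MgCl2, BSA, DTT, yeast tRNA and Tween-20. Per-cluster binding curves were fitted to green signal normalised to red-channel RNA signal and control-cluster median Fmax. The apparent Kd is the median of the filtered fits.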

[1] = designed as: OFF switch for flavin mononucleotide, no ligand
[2] = ligand present: flavin mononucleotide, designed as: OFF switch for flavin mononucleotide
[3] = designed as: ON switch for flavin mononucleotide, no ligand
[4] = ligand present: flavin mononucleotide, designed as: ON switch for flavin mononucleotide

Sequence | apparent Kd [1] [µM] | apparent Kd [2] [µM] | apparent Kd [3] [µM] | apparent Kd [4] [µM]
AAGGUCAUCUGAGGAUAUCGACCUCAAAGGCUACGAGAAGGCAGACUGACAUGAGGAUCACCCAUGUACCGGGAAGAUGCCUCC | 0.0158 | 0.173 |  | 
UUCCUCGUUGUGAGGAUAUCGUCCUAUUUUUGUUACGAGAAGGCACAUGAGGAUCACCCAUGUUACUUGAUGUU | 0.0199 | 0.071 |  | 
GACGGAUGUAUAGGAUAUCGACUGGAAUACAGUCGAGAAGGAUACAUGAGGAUCACCCAUGUAACCGUCAAUAAUAAUAAUAAU | 0.014 | 0.0297 |  | 
GUUGUCUAUGUAGGAUAUGCGAGGCGAGGCCUCGCAGAAGGACAUGAGGAUCACCCAUGUAUUGCGGUCUGCGUUCAGAUCGCU | 0.0329 | 0.286 |  | 
AUUUAAUUUAAUAAGAUCACAUGAGGAUCACCCAUGUAUAUAUAGGAUAUCAGCUCGUGUAGAGCUGAGAAGGAUAUAUACUAU | 0.316 | 0.204 |  | 
UUUACAUGAGGAUCACCCAUGUUAAAAUAAUUAAUUAUAAGUGAGGAUAUAUAAAUUAUAAAAUUGUAGAAGGCACUGGGUAUU |  |  | 0.022 | 0.0234
GGGCAUAUUACAUGAGGAUCACCCAUGUCAGAAAGGGUAAUCAGAAGGUACUAUUAGAGAAAGAGUAAGGAUAUGAUUAUGCCC |  |  | 0.486 | 0.0406
ACAGGCUUCGAGAAGGACAUGAGGAUCACCCAUGUGCGUGUGAAGCAGCCGUGAGGCUGCAUCAUGUAGGAUAUCGGAGUCUGC | 0.073 | 0.557 |  | 
UUCAGACAUGAGGAUCACCCAUGUGAGGAUAUGAUGCGAUCGUCGAAAGACGAUAGCAUCAGAAGGCACAAAUG | 0.103 | 0.155 |  | 
UUAGAGAAGGAGGAUAUGCUGUUCUGUCACGUAGCAGAAGGCCUUACAUGAGGAUCACCCAUGUUGAUCCCAGU | 0.618 | 0.576 |  | 
CCAGCAACAUGAGGAUCACCCAUGUAGGAUAUCGCUAUUGUAAUCAUGAAACAUGAUUACAAUAGCGAGAAGGACAUAUGCUCC | 0.00753 | 0.0102 |  | 
CUUCUGUGAGGAUAUGUUAGCUCCCGGCAUGUCGCUGGGAGACAGAAGGCACAUGAGGAUCACCCAUGUGGGCG | 0.034 | 0.161 |  | 
UGUUUAUAUGAAGGAUAUACUUAACAUGAGGAUCACCCAUGUGGUGUUGUGAGUGAGUGAGUUUAGUAGAAGGUCAAUUAUUUU | 0.286 | 0.643 |  | 
CUGAUGUUAGGAUAUCAGGUCGCGCACGAAGGCGCGCGGCAUGAGAAGGAACAUGAGGAUCACCCAUGUGACGA | 0.0484 | 0.145 |  | 
UACAUGUGAGGAUAUGUACGAGACCCUGACGGGCCUCGCAGGCAGAAGGCACAUGAGGAUCACCCAUGUGACCG | 0.0272 | 0.0991 |  | 
CGCUGUCUCGCAGGAUAUGCAUUGGAUUACAAUGCAGAAGGGCGAUUACAUGAGGAUCACCCAUGUGUUGACAGUGAAGAAUAG |  |  | 0.0966 | 0.0222
GGCGUGUUAGGAUAUCGCGGCGGCGGCGUUUGUUGUUGUUGUGAGAAGGAACAUGAGGAUCACCCAUGUGUGCC | 0.0627 | 0.295 |  | 
ACAUUGAUUGUGAGGAUAUCGAUGUGAUGGUAUGUCGAGAAGGCACAUGAGGAUCACCCAUGUGGGUGUGGGCA | 0.259 | 0.292 |  | 
UCGUAUAAGGGCAUUACACAUGAGGAUCACCCAUGUACGUUAGAGGAUAUGCAUUCCAGUCGAACGUAGAAGGCUAGAGAAGGG | 0.118 | 0.117 |  | 
ACACAACAUGAGGAUCACCCAUGUUUUCGAUUCACAGGAUAUGGGACAUCCGGAGGGUGACCAGAAGGGUGACUCG |  |  | 0.0299 | 0.0188
UGUAUGGACAGAGGAUAUACGGCUAGGAGAUACUAGCCACUAUUCCUCACAUGAGGAUCACCCAUGUAGAAGGCUGUCCAUACU | 0.0172 | 0.12 |  | 
GGGUGACAUGAGGAUCACCCAUGUCAGGAUAUCUAGGGCAGAUGCUGGGAGCGUUCGCAGAGAAGGGACCAGAU | 0.0523 | 0.0461 |  | 
GUCUGAUUGUAGAAGGUACUUAAUACUCAUGUAACAUGAGGAUCACCCAUGUAUCAACAAUAUUGUAAGGAUAUACAUAUCUCA |  |  | 0.478 | 0.258
CACAAUCUAUCUGAGGAUAUCAUGAAAAAAACAUGAGGAUCACCCAUGUGCAGGAAAACUGCAUAUGAGAAGGCAGAUAGAUUGU |  |  | 0.77 | 0.0284
AGAUUCAUGGCCCGUUCGGGCUCACAUGAGGAUCACCCAUGUGAGGAUAUGACGUACCUGACUCGUCAGAAGGCGCAUGCGAAU | 0.00741 | 0.0137 |  | 
UACGAUGUACAUGAGGAUCACCCAUGUCAUAUGCCCGUGACACAGGAUAUCCAGGAUAGGCCAAAGGAGAAGGGUGAUCCGCGG |  |  | 0.0669 | 0.139
GCCGGUUAAGUCAGGAUAUACCUAUGGAUACAUAGGUAGAAGGGACAUGAGGAUCACCCAUGUUCCUCAUCGGC | 0.0161 | 0.0489 |  | 
AAUAACAGAGGAUAUACUGUUUUAUGUAUUUAUUAUUUUAAACAUGAGGAUCACCCAUGUAGAAGGCUGAGUAA | 0.0246 | 0.0234 |  | 

Sequence | apparent Kd [1] [µM] | apparent Kd [2] [µM] | apparent Kd [3] [µM] | apparent Kd [4] [µM]
AAAUAAACUAGCAUAAUAUCCUCACAUGAGGAUCACCCAUGUCAGGAUAUUUGUCCUAAAAGGACAGAGAAGGGACGUGCUAGA | 0.00507 | 0.00627 |  | 
AUGUUAGGGAGAGGAUAUUGACAUGAGGAUCACCCAUGUAUUUGGGAGUGUUUACUGAAUUCUUACGAGAAGGCUUACGAAAUU | 0.396 | 0.242 |  | 
AAUAUAAAAGAGCUGGAUAAACUCACAUGAGGAUCACCCAUGUAGGAUAUCAGCACGAUAAGUGCUGAGAAGGACAACCAGCUC | 0.0148 | 0.0153 |  | 
GUUGCUACUGAGGAUAUUAUUUUAUUCGACUGAUAAGAAGGCAGUACAUGAGGAUCACCCAUGUGGGUAGCCAG | 0.0238 | 0.0678 |  | 
UUAAAUCAUGUAGGAUAUGCAUGGCGAAGCUACGCAGAAGGACAUGAGGAUCACCCAUGUUCGAGGGUCUGAGUACAGAUCCAA | 0.0236 | 0.123 |  | 
UUAUCUUGUCAAGGAUAUGUAGUAUUGAUCUGAAAACAUGAGGAUCACCCAUGUAUACGGUGGGAACAGAAGGUGAAUGUUGAA | 0.679 | 0.67 |  | 
UGUUGUAUUACAGGAUAUCUAUUGGUUUUAUUUAGAGAAGGGUAUUCACAUGAGGAUCACCCAUGUAUAUACGAGGAAGUUGUG |  |  | 0.0605 | 0.0669
AUCAGCUCGUCAGGAUAUACUUCACUGCGUCAGCAGUGUGGUAAGAUCACAUGAGGAUCACCCAUGUAGAAGGGACGAGCUGAU | 0.006 | 0.00871 |  | 
AUAUUACGAGGAUAUCGUUUUUUUCACAUGAGGAUCACCCAUGUUAUCCAUGUUUCGUUUCGAGAAGGCGUAAGUU | 0.0506 | 0.0361 |  | 
UUAUUUAUGUAAGGAUAUCGAUGAUAUACACAUCCGACAUGAGGAUCACCCAUGUUUUAUUUUGUCGAGAAGGUACAUUGUCGG |  |  | 0.0562 | 0.047
CCGCUGUGAGGAUAUUAGUAGUAGUCAGAAUAGACUAUUACUGAGAAGGCACAUGAGGAUCACCCAUGUUGCGG | 0.0308 | 0.039 |  | 
UUGGACGUCGUAGGAUAUGUAGGAUAUUCCUACAUGAGGAUCACCCAUGUUGACAUGAAAGAAGGACAGAAGGACGAUGUCCAU |  |  | 0.144 | 0.00577
GUACGGAGGGAGAAGGGCUAGAAGGUCCAGCUUAUGUGUGUUGCAACAUGAGGAUCACCCAUGUAGCAGGAUAUCCCUUGUACA | 0.0125 | 0.0369 |  | 
AACAAUCUAUCUGAGGAUAUCAUGAAAAAAACAUGAGGAUCACCCAUGUGCAGGAAAACUGCAUAUGAGAAGGCAGAUAGAUUGG |  |  | 0.618 | 0.0316
UAAUUACCGAUCGGUUUGACUUAGCAGGAUAUACAUGAGGAUCACCCAUGUCAAGGGCGUGCCCGGUAGAAGGGUUGGGUUCAA | 0.0351 | 0.0549 |  | 
GGAUCGAGUGUGAGGAUAUGCUGGUCGUAAGAUCAGCAGAAGGCACAUGAGGAUCACCCAUGUGAAAACGGUCC | 0.0247 | 0.164 |  | 
CACACCGUAGGAGGAUAUCCCUGGACAUGAGGAUCACCCAUGUUUAGCCCGUCCUCAUGUUAGUCGGAGAAGGCCUAGUGGUCG | 0.0367 | 0.0376 |  | 
UGGUACAUGGGAGGAUAUCAUGUAGAUACAUGAGGAUCACCCAUGUCGAUGGAGACAUCGGAGAUUGAGAAGGCCCAUGUACCU |  |  | 0.778 | 0.0329
UUACUCAUGUAAGGAUAUGCAGCCGAAGCGGCUGCAGAAGGUACUAUAAUACAUGAGGAUCACCCAUGUAAAAUAAAUAAAGUU |  |  | 0.0204 | 0.0163
CAGCACGGAAACAAAGUCUUCGGACAUGAGGAUCACCCAUGUAAGGAUAUGCCUACUAAAAGUAGGCAGAAGGUACGCGUGCUG | 0.0189 | 0.0509 |  | 
UAAUCACCCUCAUGUACCUGAGGACAUGAGGAUCACCCAUGUAAGGAUAUAGCCAUUAAAUCUAACUAGAAGGUAUAGGUAAUC | 0.808 | 0.624 |  | 
UACGGACAUGAGGAUCACCCAUGUGAGGAUAUCGGUACCGAUAGCAUAAUCUACUCGGCGAGAAGGCACAGCGU | 0.0307 | 0.0401 |  | 
AAUUGACACGUAGGAUAUCGCUCUUAUUUAACACGAGAAGGACGUACAUGAGGAUCACCCAUGUUAAAUGGUGUAGAUUAGUUG | 0.153 | 0.481 |  | 
AUCAGCUUGACAGGAUAUGCAUGUCAGCGAAAGCUGACAAUCUUAAUAACAUGAGGAUCACCCAUGUAGAAGGGUCGAGCUGAU | 0.0171 | 0.0203 |  | 
UGUUGUAUUACAGGAUAUCUAUUAUUUUUAGUUAGAGAAGGGUAUUCACAUGAGGAUCACCCAUGUAUAUACGAGGAAGUUGUG |  |  | 0.0435 | 0.0443
UGUUGGAGCGAGAAGGGACGAUGGGAAGCUGUAGGCUGGCACUGUAGACAUGAGGAUCACCCAUGUCAGGAUAUUGCCGAACUA | 0.00583 | 0.00771 |  | 
AUAUAUGCCCAGAAGGUGCCAGCGAGAGCUGCACAUGAGGAUCACCCAUGUUGUCGGUGACGACGCAAGGAUAUGGGCAUAUAU |  |  | 0.0245 | 0.00726
